FXIa inh = blocks human coagulation factor XIa protease activity | AID 798 | purified FXIa, Boc-Glu-Ala-Arg-AMC fluorogenic substrate | inhibition, % at 5 µM | hit rate 0.14% among 220,000;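 active = inhibition of at least 40%; inactive = inhibition below 40%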;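 note: fluorescence of freed AMC excited at 355 nm; 0% = enzyme without compound and 100% = no enzyme blank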
EP2 antag = blocks the human prostaglandin E2 receptor EP2. C6 glioma cells expressing human EP2, cAMP TR-FRET; cells stimulated with saturating PGE2. inhibition, % at 25 µM. hit rate 0.52% among 260,000;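 active = percent inhibition above 40 after rounding to a whole number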;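 note: rat C6 glioma host cells with rolipram phosphodiesterase inhibitor present; the protocol text gives 20 µM as final concentration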
Target sequence (P43116 whole entry, looked up): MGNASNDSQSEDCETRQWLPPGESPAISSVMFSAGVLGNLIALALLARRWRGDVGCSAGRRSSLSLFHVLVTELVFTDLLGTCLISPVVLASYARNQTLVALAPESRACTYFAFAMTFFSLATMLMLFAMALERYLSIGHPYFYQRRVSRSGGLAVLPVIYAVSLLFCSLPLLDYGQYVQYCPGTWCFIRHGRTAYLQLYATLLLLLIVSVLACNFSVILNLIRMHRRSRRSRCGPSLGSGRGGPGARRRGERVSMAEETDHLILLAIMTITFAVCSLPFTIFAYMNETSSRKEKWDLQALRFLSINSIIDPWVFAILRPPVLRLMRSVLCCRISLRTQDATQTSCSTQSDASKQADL
hK5 inh = inhibitors of human kallikrein 5; inhibition, % at 5 µM; AID 873; recombinant hK5, fluorogenic AMC substrate cleavage; hit rate 0.59% among 210,000; Q9Y337;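 active = inhibition of 40% or more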;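 note: 0% = enzyme controls without compound and 100% = no-enzyme blanks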
Target sequence (Q9Y337 67-293 limits assumed): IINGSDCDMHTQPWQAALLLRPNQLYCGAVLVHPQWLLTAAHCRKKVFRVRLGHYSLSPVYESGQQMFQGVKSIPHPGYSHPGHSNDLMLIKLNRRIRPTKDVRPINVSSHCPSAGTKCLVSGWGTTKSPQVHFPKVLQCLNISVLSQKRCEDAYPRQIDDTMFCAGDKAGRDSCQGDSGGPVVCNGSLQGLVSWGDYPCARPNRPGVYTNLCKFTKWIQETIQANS
EP2 mod = modulates human prostaglandin E2 receptor EP2 signaling | P43116 | EP2-expressing cells, cAMP HTRF FRET, PGE2 co-stimulation | induction, % at 25 µM | hit rate 0.83% among 260,000 | AID 940;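 active = compounds whose cAMP rise, as percent of the full-agonist control response, exceeds 60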;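 note: rat C6 glioma line stably carrying human EP2 under a CMV promoter; the protocol text gives 20 µM as final concentration; 100% = response of wells given 1 µM PGE2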
FXIIa inh 1536 = factor XIIa (human) inhibition | purified FXIIa, Boc-QGR-AMC fluorogenic substrate, 2 h | inhibition, % at 5 µM | hit rate 0.3% among 220,000 | AID 800; in the data active = inhibition above about 40%;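 note: 0% = enzyme with no compound and 100% = blank without enzyme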
Thrombin inh = thrombin (human) inhibition; P00734; alpha-thrombin, Boc-VPR-AMC fluorogenic substrate cleavage; hit rate 0.26% among 220,000; inhibition, % at 5 µM;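 active = inhibition at or above 40%; inactive = inhibition below 40%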;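 note: 0% = enzyme with no compound and 100% = wells without enzyme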
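Material: human alpha-thrombin protein. Incubation: reaction at ambient temperature. Technique: fluorescence of released AMC, ex 355 nm, em 460 nm. Control set: no-compound enzyme wells and no-enzyme blanks. Also added: Boc-VPR-AMC substrate, 15 µM final. Buffer or medium: pH 7.5 Tris (50 mM) with NaCl 150 mM, Tween 20 0.05%.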
* marks the source's active call; other numbers are inactive results; . = no result shown. In the library only some 2.1% were active in any assay of this set; here they are far more common.

SMILES	FXIa inh	EP2 antag	hK5 inh	EP2 mod	FXIIa inh 1536	Thrombin inh
Cc1cc2c(cc3c(=O)n(CC(=O)N4CCCCC4)nc(C)n32)o1	.	2.2	.	-27.2	.	.
CCOc1ccccc1C(=O)Nc1nnc(SCC(=O)N2CCOCC2)s1	31.7	3.5	42.8*	-25.5	25.1	54.5*
CC12CN3CC(C)(CN(C1)C3c1cc(Br)ccc1O)C2=O (stereo unspecified)	5.0	7.4	-8.2	8.0	-2.2	-2.5
COc1ccc(-c2cc3nccc(C4CCN(C(=O)OC(C)(C)C)CC4)n3n2)cc1OC	.	.	.	79.6*	.	.
CCN(C(=O)COC(=O)/C=C/c1c(C)nn(-c2ccccc2)c1C)C1CCS(=O)(=O)C1 (stereo unspecified)	42.6*	3.9	31.6	14.3	26.3	14.5
O=C1Nc2c(c(=O)[nH]c(=O)n2-c2ccccc2)C1(Nc1ncccn1)C(F)(F)F (stereo unspecified)	15.1	8.5	155.8*	15.6	31.7	12.5
CC1=CC(=O)c2c(O)ccc(O)c2C1=O	1.3	83.9*	-7.3	-50.9	6.1	1.5
CCOC(=O)CN(C)C(=O)CCc1nnc(-c2ccsc2)o1	-1.9	10.4	4.1	5.0	9.3	-3.8
COc1ccc2[nH]c3c(N4CCc5ccccc5C4)ncnc3c2c1	-5.5	16.4	-6.0	-47.0	2.9	1.5
CCC/S(C)=N/S(=O)(=O)c1ccc(C)cc1 (stereo unspecified)	37.6	2.6	48.0*	19.5	11.1	10.2
CCOC(=O)c1c(-c2ccc(C)o2)csc1NC(=O)CN1CCN(CC)CC1	-1.2	10.1	-9.7	-4.1	19.5	6.1
COc1ccc(S(=O)(=O)N2CCC(C(=O)NCCCOC(C)C)CC2)cc1C	.	8.0	.	-11.2	.	.
O=C1NC(=O)/C(=C/c2cccc([N+](=O)[O-])c2)N1	-7.1	6.1	-7.8	-19.3	5.3	0.0
CC(C)c1ccc(O)c(NC(=S)NC(=O)c2cccnc2)c1	20.0	3.6	.	-36.0	40.6*	2.5
COc1ccc(S(=O)(=O)N(Cc2cccnc2)Cc2cc3cc(OC)c(OC)cc3[nH]c2=O)cc1	.	11.3	.	-89.9	.	.
O=C(NC(=S)NCCN1CCOCC1)c1ccccc1Cl	-4.6	7.1	-10.9	64.3*	3.9	-9.0
Cc1cccc(Oc2nc(-c3ccncc3)nc3ccccc23)c1	4.0	5.5	-7.0	71.2*	3.6	-5.7
CN(C(=O)COc1ccccc1C(=O)NCCOc1ccccc1)c1ccccc1	12.4	89.5*	-7.0	-67.4	13.1	0.6
O=[N+]([O-])c1cc(/C=N\Nc2nc(-c3ccccc3)cs2)ccc1O	2.1	47.8*	-0.7	-102.2	7.9	14.1
CC(CCC(=O)O)C1CC[C@@]2(C)C3C(=O)CC4C(C)(C)C(O)CC[C@]4(C)C3C(=O)C[C@]12C (stereo partly specified)	-0.5	12.5	12.6	11.5	9.4	-2.3
COC(=O)C1=C(C)NC2=C(C(=O)CC(c3ccc(OC)c(OC)c3)C2)C1c1c(F)cccc1Cl (stereo unspecified)	.	5.9	.	6.1	.	.
CCc1ccc2nc(SCC(=O)Nc3cc(C)ccc3OC)c(C#N)cc2c1	.	17.1	.	33.5	.	.
NC(N)=N[C@@H]1C(O)[C@H](N=C(N)N)[C@@H](O)C(O)[C@H]1O (stereo partly specified)	.	51.3*	.	1.2	.	.
CCOc1ccc(N(CC(=O)Nc2cccc(F)c2)S(=O)(=O)c2c(C)noc2C)cc1	11.4	16.3	41.9*	6.2	44.9*	23.2
COC(=O)CSc1ccc(C#N)c(SCC(=O)OC)c1	1.1	-6.0	-5.2	23.6	15.7	2.4
SMILES	FXIa inh	EP2 antag	hK5 inh	EP2 mod	FXIIa inh 1536	Thrombin inh
COc1ccc(-c2ocnc2C(=O)NCc2cccnc2)cc1OC	.	14.9	.	-15.3	.	.
c1ccc(Oc2nc(-c3cccnc3)nc3ccccc23)cc1	-1.2	6.8	0.5	86.6*	3.3	-8.9
Cc1nc(Cl)c(C#N)cc1-c1ccccc1	12.1	0.6	57.2*	16.8	18.0	28.1
Cc1cc(NC(=O)CSc2nc3c(c(-c4cccnc4)c2C#N)CCC3)no1	-4.1	49.2*	0.9	30.8	10.9	-4.6
CC(C)c1nnc(NC(=O)c2cnccn2)s1	15.1	2.1	37.3	29.5	25.1	40.9*
CCCCC[C@H](O)/C=C/C1=C(CCCCCCC(=O)O)C(=O)CC1	2.2	26.8	-15.3	88.6*	10.2	-1.7
CCOc1ccc(Cc2nccc3cc(OCC)c(OCC)cc23)cc1OCC	.	5.7	.	46.5	.	.
O=c1[nH]c(N2CCCC2)nc2c1CCN(Cc1ccnc3ccccc13)C2	.	.	.	-72.7	.	.
O=S(=O)(Nc1ccc(O)c(CN2CCCCC2)c1)c1ccccc1	4.1	7.8	-18.6	-8.3	13.2	5.5
COc1ccccc1C1(O)CCN(CCNC(=O)c2cc(F)cc(F)c2)CC1	.	5.2	.	-28.2	.	.
N#Cc1c(SCC(=O)O)nc2c(c1-c1cccnc1)CCC2	.	22.4	.	54.1	.	.
Cc1ccccc1CN(CCCn1ccnc1)Cc1ccc2c(c1)CCO2	.	2.2	.	-26.8	.	.
O=C(O)CCC(O)=C1S(=O)(=O)OCCOS1(=O)=O	.	42.5*	.	28.7	.	.
CC1=C(C)/C(=N\OS(=O)(=O)c2ccccc2)C=CC1=O	1.4	89.0*	0.2	-79.6	13.2	2.4
COc1ccccc1NC(=O)c1ccc(S(=O)(=O)N2CCOCC2)cc1	-0.2	12.4	-2.5	3.5	15.3	0.9
ONC(=Nc1ccccc1Cl)c1ccccc1Cl	2.3	6.7	-0.5	70.7*	11.6	-0.9
Cc1ccc(C(=O)NNC(=S)NC(=O)COc2ccccc2)cc1	41.4*	35.7	-164.3	-55.4	25.0	11.4
Cc1cc(-c2n[nH]c(=S)n2/N=C/c2cc([N+](=O)[O-])ccc2Cl)n[nH]1	8.0	6.4	47.0*	19.0	14.5	33.0
OC1(c2ccccc2)CCN(Cc2ccccc2)CC1	5.5	2.0	1.4	-17.0	6.4	0.0
Cc1cc(C(=O)OCC(=O)N2CC(=O)Nc3ccccc32)c(C)n1-c1ccccc1	4.8	2.3	60.1*	14.9	10.1	8.9
C[C@@H](NCCc1ccc(O)cc1)[C@@H](O)c1ccc(O)cc1	.	9.3	.	17.2	.	.
COc1ccc(/C(O)=C2/C(=O)C(=O)NC2c2ccc(Cl)cc2)cc1OC (stereo unspecified)	.	13.8	.	41.5	.	.
O=C(Cc1cccc(Cl)c1)N1CCC(n2cnc3cccnc32)CC1	.	7.9	.	5.9	.	.
O=C1c2ccccc2NC(c2ccc(Cl)cc2Cl)N1Cc1ccccc1 (stereo unspecified)	1.5	8.6	-32.4	61.0*	16.5	-1.6
Cc1ccccc1-n1c(SCc2c(C)noc2C)nnc1-c1cccnc1	6.1	1.0	51.6*	18.4	14.9	33.2
COc1ccc(N(CC(=O)Nc2ccc3c(c2)OCCO3)S(=O)(=O)c2c(C)nn(C)c2C)cc1	20.9	.	31.0	-12.3	45.7*	26.5
Cc1ccc(-c2nc(CNC(=O)C3(C)CC(c4ccccc4)=NO3)no2)cc1 (stereo unspecified)	.	4.8	.	-102.0	.	.
CSc1ccc(NC(=O)Nc2cccn(Cc3ccccc3)c2=O)cc1	-4.3	5.9	66.1*	15.5	3.2	-11.4

Screening data as filed in PubChem BioAssay.
